14-3-3 Bad PPI – inhibitors of 14-3-3 zeta/Bad binding, primary screen, biochemical, TR-FRET, bovine 14-3-3 zeta; TR-FRET 14-3-3zeta/Dy647-pBad peptide displacement, 1 h; 220,000 compounds, 0.71% hits; inhibition, % at 21.7 µM; AID 781, 2007; 14-3-3 protein zeta/delta (Bos taurus), P63103;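 active = inhibition above about 70%, limit read from the data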;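 note: 0% = full 14-3-3 plus peptide FRET controls and 100% = background without 14-3-3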
RBBP9 inhibitor – human RBBP9 inhibitors, primary screen, biochemical, fluorescence polarization, FP-Rh probe, HTS; Serine hydrolase RBBP9 (Homo sapiens), O75884; recombinant RBBP9; 220,000 compounds, 0.2% hits; inhibition, % at 7.94 µM;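 active = inhibition above the campaign mean of all tested compounds plus 3 SD, cut at about 14% in these data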;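 note: plate controls were DMSO wells with RBBP9 for no effect and wells lacking RBBP9 protein for full effect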
Target sequence (O75884 whole entry, looked up): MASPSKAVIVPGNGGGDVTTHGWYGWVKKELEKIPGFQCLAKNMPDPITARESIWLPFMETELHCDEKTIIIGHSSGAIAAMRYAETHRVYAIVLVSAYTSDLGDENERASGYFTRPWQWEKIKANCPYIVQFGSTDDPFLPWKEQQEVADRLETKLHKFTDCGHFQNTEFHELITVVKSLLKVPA
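System: RBBP9 protein / Buffer or medium: Tris/NaCl buffer pH 8.0 with 0.1% Pluronic / Probe or stimulus: Serine-hydrolase probe FP-Rh, 375 nM pre-mixing / Dosing: 7.94 µM single dose, 0.794% DMSO / Times: enzyme-compound preincubation 30 min, then probe labeling 45 min, 25 °C / Technique: fluorescence polarization (mP), excitation 525 nm, emission 598 nm / Replication: singlicate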
EBV gp42 inh – Epstein-Barr virus gp42 inhibitors, primary screen, biochemical, uHTS, fluorescence polarization; 220,000 compounds, 0.42% hits; Fluorescence polarization binding assay, mP read-out; Glycoprotein 42 (Epstein-Barr virus (strain AG876)), Q1HVG2; inhibition, % (tested at 21.74 µM)
Target sequence (Q1HVG2 whole entry, looked up): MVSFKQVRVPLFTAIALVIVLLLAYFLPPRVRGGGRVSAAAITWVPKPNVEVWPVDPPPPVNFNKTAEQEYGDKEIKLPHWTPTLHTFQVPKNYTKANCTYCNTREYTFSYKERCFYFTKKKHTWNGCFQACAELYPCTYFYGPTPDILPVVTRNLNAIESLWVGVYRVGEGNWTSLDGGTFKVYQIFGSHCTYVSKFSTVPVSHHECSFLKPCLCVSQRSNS
PKD1 inh – inhibitors of human PKD1 kinase, biochemical, fluorescence polarization; inhibition, % (concentration not given with the values); AID 797, 2007; Serine/threonine-protein kinase D1 (Homo sapiens), Q15139; 200,000 compounds, 0.056% hits; PKD1 kinase fluorescence polarization assay
eIF4E-4G inh – eIF4E–eIF4G protein interaction inhibitors, primary screen, biochemical, uHTS, TR-FRET, eIF4GI fragment; TR-FRET eIF4E-eIF4GI(517-606) binding, 2 h; inhibition, % at 21.7 µM; 220,000 compounds, 0.37% hits; AID 782, 2007;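 active = inhibition above about 30%, limit read from the data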;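 note: 0% = full FRET control wells and 100% = background wells lacking eIF4GI fragment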
Numbers without * were called inactive; x = not tested or not shown; [ ] = remark or other dose. In the library only some 1.6% were active in any assay of this set; here they are far more common. Cut-off read from the data, not from the text of the source, unless noted: active = inhibition above about 50%; inactive = the rest.

SMILES | 14-3-3 Bad PPI | RBBP9 inhibitor | EBV gp42 inh | PKD1 inh | eIF4E-4G inh
O=C(c1ccc(-c2ccccc2)cc1)N1CCN(c2ccccn2)CC1 | -8 | 2 | -15 | 1 | -3
CCOc1cc(C2c3c(n[nH]c3C)C(=O)N2c2ccc(C)cc2)ccc1O (stereo unspecified) | -13 | -12 | -5 | 0 | 65*
COc1ccccc1N1CCN(c2nc3ccccn3c(=O)c2C=O)CC1 | 8 | -3 | -7 | -7 | -2
CC(=O)N/N=C(\C)C1COc2ccccc2O1 (stereo unspecified) | -6 | -6 | 1 | x | 0
c1cc2ccc3ccc(CN4CCOCC4)c4ccc(c1)c2c34 | 85*[fluorescence artefact?] | -3 | -7 | -5 | 9
O=C(COc1ccccc1C(=O)NCC1CCCO1)Nc1ccc(Br)cc1 (stereo unspecified) | 9 | -14 | 4 | -3 | -4
O=C(Nc1cc(C(F)(F)F)ccc1N1CCOCC1)c1cccc(F)c1 | -3 | 2 | -16 | -7 | 2
Cc1cc(NS(=O)(=O)c2ccc(NC(=S)Nc3ccc(Cl)cc3C)cc2)no1 | 4 | -4 | -14 | x | 3
C/C(=N/NC(=O)c1ccc2c(c1)OCO2)c1ccc(NC(=O)C(F)(F)F)cc1 | 86* | -6 | -27 | -1 | 6
Fc1ccc(C2CCCN2Cc2nc(Cc3ccccc3)no2)cc1 (stereo unspecified) | -9 | -2 | -7 | -9 | 60*
O=C(COc1ccccc1[N+](=O)[O-])Nc1ccc(NC(=O)c2cc3ccccc3o2)cc1 | 90* | -2 | 39 | -2 | 12
COC(=O)n1c(=S)oc2cc(Cl)ccc21 | 68 | -4 | 7 | -2 | 61*
O=[N+]([O-])c1ccc2[nH]c(O)c(N=NC(=S)Nc3cccnc3)c2c1 | 33 | 8 | 59* | x | -13
COc1ccccc1NS(=O)(=O)c1ccc(N/N=C/C=C/c2ccccc2[N+](=O)[O-])c([N+](=O)[O-])c1 | 2 | -2 | 1 | 1 | 2
C/C(=N\N1CCN(C2c3ccccc3-c3ccccc32)CC1)c1ccncc1 | -5 | -3 | 117* | 9 | 11
O=C(CCN1C(=O)C2C3C=CC(C3)C2C1=O)Nc1ccccn1 (stereo unspecified) | 13 | -1 | -5 | -2 | 47*
COc1ccccc1NS(=O)(=O)c1ccc(NN=C2CCCC2)c([N+](=O)[O-])c1 | 20 | -1 | -27 | -10 | 67*[fluorescence artefact?]
O=C1C2CC=C(Cl)CC2C(=O)N1CCN1CCOCC1 (stereo unspecified) | 22 | -3 | 1 | 4 | 1
COCCNC(=O)CN1CCN(C(c2ccccc2)c2ccccc2)CC1 | 88* | -10 | -3 | -9 | 5
O=C(/C=C/c1cn(-c2ccccc2)nc1-c1cccnc1)NCCN1CCOCC1 | 85* | 5 | -15 | -7 | -4
COc1ccccc1-n1cc(CN2CCCC(CO)(Cc3cccc(Cl)c3)C2)cn1 (stereo unspecified) | -6 | -9 | -9 | -6 | 0
CCOC(=O)C1=C(C)NC(C)=C(C(=O)OCC)C1C(=O)OCC(=O)N1CCc2ccccc2C1 | -14 | -1 | -11 | -5 | 5
O=C(NCCCN1CCCC1=O)c1cc(-c2ccc3c(c2)OCO3)nc2ccccc12 | -6 | -3 | 9 | -2 | 0
CCN(CC)C(=O)COC(=O)c1cc(-c2ccc(OC)cc2)nc2ccccc12 | 6 | 0 | 1 | -4 | 3
CCN(CC)S(=O)(=O)c1cc(C(=O)NC2CCCCC2)ccc1C | 9 | -4 | -9 | 5 | 0
Cc1ccc([N+](=O)[O-])cc1NC(=O)Cc1ccc(F)cc1 | -22 | -9 | -8 | 2 | 1
COc1ccc(-c2noc(CSc3nc(N)c(-c4ccccc4)c(=O)[nH]3)n2)cc1OC | 12 | -6 | -9 | -13 | 46*[fluorescence artefact?]
CCOC(=O)N1CCC(N(CCN(C)C)C(=S)Nc2ccc(OCC)cc2)CC1 | -4 | -8 | 2 | 0 | -5
COc1cc(/C=C2/C(=O)c3cccc([N+](=O)[O-])c3C2=O)c(Br)cc1O | -8 | 3 | 54* | 1 | 12
